Source: ChEMBL document CHEMBL1147665, “Design, synthesis, and biological evaluation of 4-alkyliden-beta lactams: new products with promising antibiotic activity against resistant bacteria” (J Med Chem, 2006)
In brackets after ≈: the same amount, converted by molar mass.

Key:
Type in all cases: functional
Enterococcus = assay: Antibacterial activity against Enterococcus spp
Outline: (§1)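 Broth microdilution MIC per CLSI guidelines in Mueller-Hinton broth: serial 2-fold dilutions, inoculum 5 × 10⁵ CFU/mL in equal volume, 35 °C for 16-20 h. MIC = lowest concentration with no visible turbidity. Recent clinical isolates (43 total, Gram-positive and Gram-negative); values given as MIC ranges, MIC₅₀ and MIC₉₀ per species.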

Streptococcus pneumoniae = assay: Antibacterial activity against Streptococcus pneumoniae; outline: as §1
Haemophilus influenzae = assay: Antibacterial activity against Haemophilus influenzae; outline: as §1
Staphylococcus aureus [1] = assay: Antibacterial activity against methicillin-resistant Staphylococcus aureus
Outline: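 Clinical isolates (3 MRSA in a 43-strain panel). Broth microdilution per CLSI, serial 2-fold dilutions in Mueller-Hinton broth, inoculum 5 × 10⁵ CFU/mL, 35 °C for 16-20 h. MIC = lowest concentration with no visible turbidity; reported as MIC range, MIC₅₀ and MIC₉₀ across isolates.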

[2] = system: Staphylococcus epidermidis; assay: Antibacterial activity against Staphylococcus epidermidis; outline: as §1
Streptococcus pyogenes = assay: Antibacterial activity against Streptococcus pyogenes; outline: as §1
Staphylococcus aureus [3] = assay: Antibacterial activity against methicillin-susceptible Staphylococcus aureus; outline: as §1

Row | Compound | MIC50 (Enterococcus) | MIC90 (Enterococcus) | MIC50 (Streptococcus pneumoniae) | MIC90 (Streptococcus pneumoniae) | MIC50 (Haemophilus influenzae) | MIC90 (Haemophilus influenzae) | MIC50 (Staphylococcus aureus [1]) | MIC90 (Staphylococcus aureus [1]) | MIC50 [2] | MIC90 [2] | MIC50 (Streptococcus pyogenes) | MIC90 (Streptococcus pyogenes) | MIC50 (Staphylococcus aureus [3]) | MIC90 (Staphylococcus aureus [3])
1 | CCOC(=O)/C=C1\NC(=O)[C@@H]1[C@@H](C)OC(=O)c1cc(O)c(O)c(O)c1 | > 128 µg/mL | > 128 µg/mL | 128 µg/mL (≈ 364 µM) | > 128 µg/mL | 128 µg/mL (≈ 364 µM) | 128 µg/mL (≈ 364 µM) | 128 µg/mL (≈ 364 µM) | 128 µg/mL (≈ 364 µM) | 16 µg/mL (≈ 45.5 µM) | 64 µg/mL (≈ 182 µM) | > 128 µg/mL | > 128 µg/mL | 128 µg/mL (≈ 364 µM) | 128 µg/mL (≈ 364 µM)
2 | C[C@@H](O)[C@H]1C(=O)N/C1=C\C(=O)O | > 128 µg/mL | > 128 µg/mL | 128 µg/mL (≈ 748 µM) | 128 µg/mL (≈ 748 µM) | > 128 µg/mL | > 128 µg/mL | – | – | > 128 µg/mL | > 128 µg/mL | 128 µg/mL (≈ 748 µM) | 128 µg/mL (≈ 748 µM) | > 128 µg/mL | > 128 µg/mL
3 | CCOC(=O)/C=C1\NC(=O)[C@@H]1Cl | > 128 µg/mL | > 128 µg/mL | 128 µg/mL (≈ 675 µM) | 128 µg/mL (≈ 675 µM) | 32 µg/mL (≈ 169 µM) | 32 µg/mL (≈ 169 µM) | 128 µg/mL (≈ 675 µM) | 128 µg/mL (≈ 675 µM) | 16 µg/mL (≈ 84.4 µM) | 32 µg/mL (≈ 169 µM) | 128 µg/mL (≈ 675 µM) | 128 µg/mL (≈ 675 µM) | 32 µg/mL (≈ 169 µM) | 64 µg/mL (≈ 338 µM)
4 | C[C@@H](O[Si](C)(C)C(C)(C)C)[C@H]1C(=O)N/C1=C/C(=O)OCc1ccccc1 | 64 µg/mL (≈ 170 µM) | 64 µg/mL (≈ 170 µM) | 32 µg/mL (≈ 85.2 µM) | 32 µg/mL (≈ 85.2 µM) | 128 µg/mL (≈ 341 µM) | 128 µg/mL (≈ 341 µM) | > 128 µg/mL | – | 128 µg/mL (≈ 341 µM) | > 128 µg/mL | 64 µg/mL (≈ 170 µM) | 64 µg/mL (≈ 170 µM) | 128 µg/mL (≈ 341 µM) | > 128 µg/mL
5 | CCOC(=O)/C=C1\NC(=O)[C@@H]1[C@@H](C)OC(=O)c1ccccc1 | > 128 µg/mL | > 128 µg/mL | > 128 µg/mL | > 128 µg/mL | > 128 µg/mL | > 128 µg/mL | – | – | > 128 µg/mL | > 128 µg/mL | > 128 µg/mL | > 128 µg/mL | > 128 µg/mL | > 128 µg/mL
6 | CCOC(=O)/C=C1/NC(=O)[C@@H]1[C@@H](C)O[Si](C)(C)C(C)(C)C | > 128 µg/mL | > 128 µg/mL | 128 µg/mL (≈ 408 µM) | 128 µg/mL (≈ 408 µM) | 128 µg/mL (≈ 408 µM) | 128 µg/mL (≈ 408 µM) | 128 µg/mL (≈ 408 µM) | – | 128 µg/mL (≈ 408 µM) | 128 µg/mL (≈ 408 µM) | 128 µg/mL (≈ 408 µM) | 128 µg/mL (≈ 408 µM) | > 128 µg/mL | > 128 µg/mL
7 | C[C@@H](O[Si](C)(C)C(C)(C)C)[C@H]1C(=O)N/C1=C\C(=O)O | 128 µg/mL (≈ 448 µM) | 128 µg/mL (≈ 448 µM) | 128 µg/mL (≈ 448 µM) | 128 µg/mL (≈ 448 µM) | > 128 µg/mL | > 128 µg/mL | – | – | > 128 µg/mL | > 128 µg/mL | 128 µg/mL (≈ 448 µM) | > 128 µg/mL | > 128 µg/mL | > 128 µg/mL
8 | C[C@@H](O[Si](C)(C)C(C)(C)C)[C@H]1C(=O)N/C1=C\C(=O)Oc1cc(O)cc(O)c1 | 64 µg/mL (≈ 163 µM) | 64 µg/mL (≈ 163 µM) | 16 µg/mL (≈ 40.7 µM) | 16 µg/mL (≈ 40.7 µM) | – | – | 32 µg/mL (≈ 81.3 µM) | 64 µg/mL (≈ 163 µM) | 32 µg/mL (≈ 81.3 µM) | 64 µg/mL (≈ 163 µM) | 16 µg/mL (≈ 40.7 µM) | 16 µg/mL (≈ 40.7 µM) | 32 µg/mL (≈ 81.3 µM) | 32 µg/mL (≈ 81.3 µM)
9 | O=C(O)/C=C1\NC(=O)[C@@H]1Cl | 128 µg/mL (≈ 792 µM) | > 128 µg/mL | 128 µg/mL (≈ 792 µM) | 128 µg/mL (≈ 792 µM) | 64 µg/mL (≈ 396 µM) | 64 µg/mL (≈ 396 µM) | 128 µg/mL (≈ 792 µM) | 128 µg/mL (≈ 792 µM) | 64 µg/mL (≈ 396 µM) | 64 µg/mL (≈ 396 µM) | 16 µg/mL (≈ 99 µM) | 128 µg/mL (≈ 792 µM) | 32 µg/mL (≈ 198 µM) | 64 µg/mL (≈ 396 µM)
10 | CCOC(=O)/C=C1\NC(=O)[C@@H]1[C@@H](C)O[Si](C)(C)C(C)(C)C | > 128 µg/mL | > 128 µg/mL | 128 µg/mL (≈ 408 µM) | 128 µg/mL (≈ 408 µM) | 128 µg/mL (≈ 408 µM) | 128 µg/mL (≈ 408 µM) | – | – | > 128 µg/mL | > 128 µg/mL | 128 µg/mL (≈ 408 µM) | 128 µg/mL (≈ 408 µM) | > 128 µg/mL | > 128 µg/mL
11 | CCOC(=O)/C=C1\NC(=O)[C@@H]1[C@@H](C)OC(=O)c1cc(OCc2ccccc2)c(OCc2ccccc2)c(OCc2ccccc2)c1 | > 128 µg/mL | > 128 µg/mL | > 128 µg/mL | > 128 µg/mL | > 128 µg/mL | > 128 µg/mL | – | – | > 128 µg/mL | > 128 µg/mL | > 128 µg/mL | > 128 µg/mL | > 128 µg/mL | > 128 µg/mL
12 | CC1(C)S[C@@H]2[C@H](NC(=O)[C@H](N)c3ccc(O)cc3)C(=O)N2[C@H]1C(=O)O [AMOXICILLIN] | 2 µg/mL (≈ 5.47 µM) | 2 µg/mL (≈ 5.47 µM) | 0.12 µg/mL (≈ 0.328 µM) | 8 µg/mL (≈ 21.9 µM) | 1 µg/mL (≈ 2.74 µM) | 64 µg/mL (≈ 175 µM) | 64 µg/mL (≈ 175 µM) | 128 µg/mL (≈ 350 µM) | 1 µg/mL (≈ 2.74 µM) | 4 µg/mL (≈ 10.9 µM) | < 0.06 µg/mL | < 0.06 µg/mL | 1 µg/mL (≈ 2.74 µM) | 8 µg/mL (≈ 21.9 µM)
